Data set [1] deals with T1, Proprotein convertase subtilisin/kexin type 6 (Homo sapiens, UniProt P29122).
T1 sequence (P29122 whole entry): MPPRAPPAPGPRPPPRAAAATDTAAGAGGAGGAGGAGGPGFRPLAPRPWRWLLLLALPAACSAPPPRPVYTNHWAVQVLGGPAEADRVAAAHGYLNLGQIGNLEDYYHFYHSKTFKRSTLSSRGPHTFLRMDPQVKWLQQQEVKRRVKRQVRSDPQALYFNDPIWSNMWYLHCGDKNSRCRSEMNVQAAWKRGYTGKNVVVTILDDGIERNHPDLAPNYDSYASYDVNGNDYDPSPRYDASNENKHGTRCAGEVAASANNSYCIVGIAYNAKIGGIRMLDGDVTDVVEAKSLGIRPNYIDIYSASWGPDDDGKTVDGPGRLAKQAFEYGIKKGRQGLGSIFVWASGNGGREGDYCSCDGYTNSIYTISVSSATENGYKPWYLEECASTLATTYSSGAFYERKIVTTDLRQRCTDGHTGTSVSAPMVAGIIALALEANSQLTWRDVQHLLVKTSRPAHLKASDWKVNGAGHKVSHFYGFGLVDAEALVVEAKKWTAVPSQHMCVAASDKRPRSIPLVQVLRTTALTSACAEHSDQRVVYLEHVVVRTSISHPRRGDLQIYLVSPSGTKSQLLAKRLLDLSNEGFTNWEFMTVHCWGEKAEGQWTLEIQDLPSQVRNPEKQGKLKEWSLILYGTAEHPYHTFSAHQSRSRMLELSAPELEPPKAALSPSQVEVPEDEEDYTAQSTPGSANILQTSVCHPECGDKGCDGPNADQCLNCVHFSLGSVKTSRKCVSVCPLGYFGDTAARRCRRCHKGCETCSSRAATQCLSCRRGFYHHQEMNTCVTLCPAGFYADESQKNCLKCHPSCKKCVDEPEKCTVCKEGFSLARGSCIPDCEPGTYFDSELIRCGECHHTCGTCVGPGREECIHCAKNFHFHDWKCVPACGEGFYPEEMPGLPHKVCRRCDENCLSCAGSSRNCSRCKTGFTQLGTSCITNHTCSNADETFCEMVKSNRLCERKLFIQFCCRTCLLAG
As to the kind of experiment: Inhibition of recombinant human PACE4 expressed in drosophila S2 cells using pyrGlu-Arg-Thr-Lys-Arg-7-amido-4-methylcoumarin as substrate after 60 mins by spectrofluorometry method. The format is cell-based. In short, it runs like this: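 Human recombinant purified PACE4 at 2 units/100 µL (20.18 nM), in 20 mM BisTris pH 6.5, 1 mM CaCl2, 1.8 mg/mL BSA. Substrate 100 µM, KM 4.035 µM. Inhibitor 1 nM to 10 µM; 60 min at 37°C. Fluorescence ex 370 / em 460 nm. Ki by Morrison tight-binding equation; three independent experiments, mean ± SD.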

A further data set deals with LNCaP. As to the kind of experiment: Antiproliferative activity against human LNCAP cells assessed as reduction in metabolic activity after 72 hrs by MTT assay. Format: functional, cell-based. In short, it runs like this:
(§1)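 Cells kept at 37°C, 5% CO2 in RPMI 1640 (DU145 with 5% FBS, 1500 cells/well; LNCaP with 10% FBS, 2500 cells/well) on poly-L-lysine coated plates. Peptides added 24 h after plating in fresh serum medium at 0, 1, 10, 25, 50, 75, 100, 250 µM for 72 h. MTT 1 mg/mL final for 4 h; formazan dissolved in 2-propanol HCl. Signal normalised to water vehicle; IC50 from dose-response curves.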
On the technique in general: Tetrazolium assays rely on reduction of a dye to a coloured formazan, in cell work by metabolically active cells.

Another data set has as its system DU-145. Kind of data set: Antiproliferative activity against human DU145 cells assessed as reduction in metabolic activity after 72 hrs by MTT assay. Format: functional, cell-based. The conditions noted are these: DU-145, 72 h. In short, it runs like this: as §1
The target of another data set is Furin (Homo sapiens, UniProt P09958). Kind of data set: Inhibition of recombinant human furin expressed in drosophila S2 cells using pyrGlu-Arg-Thr-Lys-Arg-7-amido-4-methylcoumarin as substrate after 60 mins by spectrofluorometry method. Format: cell-based. In short, it runs like this: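 Human recombinant purified furin at 2 units/100 µL (0.54 nM), in 100 mM HEPES pH 7.5, 1 mM CaCl2, 1 mM β-mercaptoethanol, 1.8 mg/mL BSA. His-containing peptides run instead in 20 mM BisTris pH 6.5 with the same additives. Substrate 100 µM, KM 5.04 µM. Inhibitor 1 nM to 10 µM; 60 min at 37°C. Fluorescence ex 370 / em 460 nm. Ki by Morrison equation; triplicate experiments, mean ± SD.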
Sequence of Furin (P09958 whole entry): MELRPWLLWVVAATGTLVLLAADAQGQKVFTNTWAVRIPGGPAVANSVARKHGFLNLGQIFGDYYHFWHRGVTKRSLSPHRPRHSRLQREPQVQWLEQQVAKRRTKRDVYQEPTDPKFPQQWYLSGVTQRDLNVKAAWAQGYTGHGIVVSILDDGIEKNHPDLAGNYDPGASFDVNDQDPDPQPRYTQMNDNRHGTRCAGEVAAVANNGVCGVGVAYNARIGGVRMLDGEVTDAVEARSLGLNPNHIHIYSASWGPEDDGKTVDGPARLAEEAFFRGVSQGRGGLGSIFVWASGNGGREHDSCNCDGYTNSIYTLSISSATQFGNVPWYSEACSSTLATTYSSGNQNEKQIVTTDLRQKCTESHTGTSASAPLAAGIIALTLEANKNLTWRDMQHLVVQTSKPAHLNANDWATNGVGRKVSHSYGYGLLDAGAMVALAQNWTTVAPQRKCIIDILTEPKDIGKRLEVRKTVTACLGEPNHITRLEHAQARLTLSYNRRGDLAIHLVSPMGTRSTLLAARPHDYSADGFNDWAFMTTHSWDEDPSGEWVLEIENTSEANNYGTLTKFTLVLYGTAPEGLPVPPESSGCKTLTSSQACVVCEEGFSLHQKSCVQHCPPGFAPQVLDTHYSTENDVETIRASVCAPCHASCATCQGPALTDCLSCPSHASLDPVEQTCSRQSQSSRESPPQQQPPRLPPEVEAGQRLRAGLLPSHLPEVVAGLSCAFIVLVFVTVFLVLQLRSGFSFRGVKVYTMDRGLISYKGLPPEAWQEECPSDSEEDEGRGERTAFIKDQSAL

For another data set, the species on record is Homo sapiens. As to the kind of experiment: Selectivity index, ratio of Ki for recombinant human furin expressed in drosophila S2 cells to Ki for recombinant human PACE4 expressed in drosophila S2 cells. Format: cell-based. In short, it runs like this: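 Ratio Ki(furin)/Ki(PACE4). […] PACE4 buffer was BisTris pH 6.5; furin buffer was HEPES pH 7.5, or BisTris pH 6.5 for His peptides. Ki fitted by Morrison equation from three independent experiments.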

Data set [2] in a line: Drug uptake in human DU145 cells assessed as geometric mean fluorescence intensity after 1 hr by propidium iodine-staining based FACS analysis. The format is ADME, cell-based. The conditions noted are these: du-145, 1 h. Summed up: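 DU145 cells exposed 1 h to FITC-labelled peptide (10 µM) in serum-free RPMI, detached with trypsin:EDTA and pelleted, with no trypsin wash. Dead cells excluded by 2 min propidium iodide (10 µg/mL). Flow cytometry read 10 000 events/sample, and uptake was given as geometric mean fluorescence.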
For orientation: A flow cytometer gives signals particle by particle.

Data set [3] can be described thus: Drug uptake in human DU145 cells assessed as geometric mean fluorescence intensity preincubated for 1 hr followed by trypsin washout for 5 mins by propidium iodine-staining based FACS analysis. Format: ADME, cell-based. The conditions noted are these: du-145, 5 min. Summed up:
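DU145 cells given FITC-labelled peptide (10 µM) for 1 h in serum-free RPMI, harvested by trypsin:EDTA, then washed twice with 0.05% trypsin for 5 min at 37 °C to strip membrane-bound peptide. Propidium iodide (10 µg/mL, 2 min) excluded damaged cells. 10 000 events/sample were read by flow cytometry as geometric mean fluorescence.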

One may read the Ki as a measure of affinity in units of concentration, obtained from inhibition or displacement. The term IC50 denotes the midpoint of a concentration-inhibition curve.

Square brackets hold non-standard residues; d marks the D form. Peptide text beside a SMILES is read from it. * marks the point of attachment. FITC = O=C1OC2(c3ccc(O)cc3Oc3cc(O)ccc32)c2ccc(NC(=S)*)cc21; NH(4-amidinobenzyl) = N=C(N)c1ccc(CN*)cc1; βAla = NCCC(=O)O

`CC(=O)N[C@H](CC(C)C)C(=O)N[C@@H](CC(C)C)C(=O)N[C@@H](CC(C)C)C(=O)N[C@@H](CC(C)C)C(=O)N[C@@H](CCCNC(=N)N)C(=O)N[C@H](C(=O)N[C@@H](CCCCN)C(=O)NCc1ccc(C(=N)N)cc1)C(C)C` (Ac-[dL]LLLRVK-{NH(4-amidinobenzyl)}): the inhibitory constant (Ki) in data set [1] is 0.0049 µM; at Furin it was 0.0098 µM. The 50% inhibitory concentration (IC50) is 40 µM with LNCaP and 25 µM in the data set with DU-145. Also, the Ratio Ki in the data set filed under Homo sapiens is 2.

On to `CC[C@H](C)[C@H](NC(=O)[C@H](CC(C)C)NC(=O)[C@H](CC(C)C)NC(=O)[C@H](CC(C)C)NC(=O)CCNC(=S)Nc1ccc2c(c1)C(=O)OC21c2ccc(O)cc2Oc2cc(O)ccc21)C(=O)N[C@@H](CCCNC(=N)N)C(=O)N[C@H](C(=O)N[C@@H](CCCCN)C(=O)NCc1ccc(C(=N)N)cc1)C(C)C` ({FITC-βAla}-LLLIRVK-{NH(4-amidinobenzyl)}), for which the Flu intensity in data set [2] is reported as 87.66; in data set [3] it was 99.26.

As to `CC(C)C[C@H](NC(=O)CCNC(=S)Nc1ccc2c(c1)C(=O)OC21c2ccc(O)cc2Oc2cc(O)ccc21)C(=O)N[C@@H](CC(C)C)C(=O)N[C@@H](CC(C)C)C(=O)N[C@@H](CC(C)C)C(=O)N[C@@H](CCCNC(=N)N)C(=O)N[C@H](C(=O)N[C@@H](CCCCN)C(=O)NCc1ccc(C(=N)N)cc1)C(C)C` ({FITC-βAla}-LLLLRVK-{NH(4-amidinobenzyl)}), the Flu intensity was 46.61 in data set [2] and 47.45 in data set [3].

For the compound `CC(C)C[C@H](NC(=O)CCNC(=S)Nc1ccc2c(c1)C(=O)OC21c2ccc(O)cc2Oc2cc(O)ccc21)C(=O)N[C@@H](CC(C)C)C(=O)N[C@@H](CC(C)C)C(=O)N[C@@H](CCCNC(=N)N)C(=O)N[C@@H](CCCNC(=N)N)C(=O)N[C@H](C(=O)N[C@@H](CCCCN)C(=O)NCc1ccc(C(=N)N)cc1)C(C)C` ({FITC-βAla}-LLLRRVK-{NH(4-amidinobenzyl)}), the Flu intensity in data set [2] amounted to 12.6; in data set [3] it was 2.73.

Source of the values: ChEMBL document CHEMBL4049407, “Positional Scanning Identifies the Molecular Determinants of a High Affinity Multi-Leucine Inhibitor for Furin and PACE4” (J Med Chem, 2017).
